Test results taken from ChEMBL document CHEMBL3259672, “Design, synthesis, and biological evaluation of O-2-modified indenoisoquinolines as dual topoisomerase I-tyrosyl-DNA phosphodiesterase I inhibitors” (J Med Chem, 2014).
Active and inactive are the calls of the source. No cut-off for these calls is given here.

Legend:
[1] = molecular target: T1, DNA topoisomerase 1 (Homo sapiens) (UniProt P11387); test: Inhibition of human recombinant topoisomerase 1-mediated 117 bp DNA cleavage at 0.1 to 100 uM by agarose gel electrophoresis; details: in the assay text read “denaturing PAGE” for “agarose gel electrophoresis”
T1 sequence (whole entry): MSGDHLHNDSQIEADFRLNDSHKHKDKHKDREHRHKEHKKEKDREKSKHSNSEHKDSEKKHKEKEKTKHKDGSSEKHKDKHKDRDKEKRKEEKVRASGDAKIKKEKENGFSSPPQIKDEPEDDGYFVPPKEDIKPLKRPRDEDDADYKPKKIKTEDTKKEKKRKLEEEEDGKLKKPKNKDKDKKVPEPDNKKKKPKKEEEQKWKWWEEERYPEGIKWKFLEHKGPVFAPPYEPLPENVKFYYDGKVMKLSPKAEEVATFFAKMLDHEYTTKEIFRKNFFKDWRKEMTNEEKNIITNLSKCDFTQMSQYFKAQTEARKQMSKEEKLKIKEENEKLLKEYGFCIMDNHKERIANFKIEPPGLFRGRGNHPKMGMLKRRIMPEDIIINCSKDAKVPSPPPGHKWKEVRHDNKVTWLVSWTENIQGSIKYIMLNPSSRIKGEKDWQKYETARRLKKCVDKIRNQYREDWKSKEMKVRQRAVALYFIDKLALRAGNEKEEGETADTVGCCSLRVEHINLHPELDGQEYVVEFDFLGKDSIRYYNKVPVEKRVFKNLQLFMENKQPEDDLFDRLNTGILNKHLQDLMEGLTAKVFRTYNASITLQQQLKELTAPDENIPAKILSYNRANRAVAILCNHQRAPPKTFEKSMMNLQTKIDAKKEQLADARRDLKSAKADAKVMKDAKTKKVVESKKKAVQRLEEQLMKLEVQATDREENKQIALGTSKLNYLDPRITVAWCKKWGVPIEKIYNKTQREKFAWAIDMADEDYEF
Summary of the method: (§1)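 Human recombinant Top1 was purified from baculovirus. Compound was tested at 0.1, 1, 10 and 100 μM for 20 min at 25 °C. Reactions were stopped with SDS (0.5% final) and run on 20% denaturing PAGE with phosphoimager read-out. Activity was graded semiquantitatively.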

DU-145 = test: Growth inhibition of human DU145 cells after 48 hrs by SRB assay; type: functional; details: DU-145, 48 h
Summary of the method: (§2)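 NCI60 screen. Cells were exposed to 100, 10, 1, 0.1 and 0.01 μM for 48 h, then stained with sulforhodamine B and read by optical density. Percent growth relative to control was plotted against log concentration. […] Where a standard error is given, values are the mean of two determinations.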

[2] = Growth inhibition of human UACC62 cells after 48 hrs by SRB assay; type: functional; details: UACC-62, 48 h; summary of the method: as §2
[3] = Growth inhibition of human OVCAR3 cells after 48 hrs by SRB assay; type: functional; details: OVCAR-3, 48 h; summary of the method: as §2
[4] = Growth inhibition of human SF539 cells after 48 hrs by SRB assay; type: functional; details: SF-539, 48 h; summary of the method: as §2
MCF7 = test: Growth inhibition of human MCF7 cells after 48 hrs by SRB assay; type: functional; details: MCF7, 48 h; summary of the method: as §2
[5] = molecular target: Tyrosyl-DNA phosphodiesterase 1 (Homo sapiens, UniProt Q9NUW8); test: Inhibition of recombinant TDP1(unknown origin) using 5'-[32P]-single stranded N14Y DNA oligonucleotide after 15 mins by […]
Summary of the method: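 A 5′-32P-labeled single-stranded oligonucleotide with 3′ phosphotyrosine (N14Y) was incubated with 5 pM recombinant TDP1 for 15 min at room temperature. Loss of the N14P product band on the gel marks inhibition.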

[6] = molecular target: T1, DNA topoisomerase 1 (Homo sapiens); test: Inhibition of human recombinant topoisomerase 1-mediated 117 bp DNA cleavage by agarose gel electrophoresis; details: in the assay text read “denaturing PAGE” for “agarose gel electrophoresis”; summary of the method: as §1
SN12C = test: Growth inhibition of human SN12C cells after 48 hrs by SRB assay; type: functional; summary of the method: as §2
HOP-62 = test: Growth inhibition of human HOP62 cells after 48 hrs by SRB assay; type: functional; details: HOP-62, 48 h; summary of the method: as §2
HCT-116 = test: Growth inhibition of human HCT116 cells after 48 hrs by SRB assay; type: functional; details: HCT-116, 48 h; summary of the method: as §2

Tyrosyl-DNA phosphodiesterase 1, sequence (Q9NUW8 whole entry): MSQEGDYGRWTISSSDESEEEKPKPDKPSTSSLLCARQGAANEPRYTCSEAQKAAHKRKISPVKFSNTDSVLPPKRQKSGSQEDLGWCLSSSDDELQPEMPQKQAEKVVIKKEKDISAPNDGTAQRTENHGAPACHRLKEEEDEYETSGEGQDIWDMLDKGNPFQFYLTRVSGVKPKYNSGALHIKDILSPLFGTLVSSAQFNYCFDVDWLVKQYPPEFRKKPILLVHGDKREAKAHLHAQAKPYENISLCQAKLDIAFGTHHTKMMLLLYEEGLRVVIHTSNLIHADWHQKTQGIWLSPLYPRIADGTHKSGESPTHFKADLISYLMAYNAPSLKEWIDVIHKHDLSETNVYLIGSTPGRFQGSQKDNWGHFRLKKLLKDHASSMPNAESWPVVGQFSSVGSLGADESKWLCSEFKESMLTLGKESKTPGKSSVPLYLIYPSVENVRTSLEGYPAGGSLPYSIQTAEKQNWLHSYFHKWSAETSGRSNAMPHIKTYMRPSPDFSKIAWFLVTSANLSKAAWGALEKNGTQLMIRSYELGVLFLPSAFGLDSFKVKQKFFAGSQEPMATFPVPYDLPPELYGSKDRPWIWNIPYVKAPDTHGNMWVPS

## COc1cc2c(=O)n(CCCN3CCOCC3)c3c(c2cc1OCCCN1CCCC1)C(=O)c1cc2c(cc1-3)OCO2
[1]
  inhibition: Active
DU-145
  GI50: 40 nM
[2]
  GI50: 300 nM
[3]
  GI50: 1200 nM
[4]
  GI50: 200 nM
MCF7
  GI50: 100 nM

## C=CCOc1cc2c3c(n(CCCN4CCOCC4)c(=O)c2cc1OC)-c1cc2c(cc1C3=O)OCO2
[5]
  IC50: > 111 µM
[6]
  inhibition: inactive
DU-145
  GI50: < 10 nM
SN12C
  GI50: < 10 nM
[2]
  GI50: < 10 nM
[3]
  GI50: 300 nM
[4]
  GI50: 10 nM
HOP-62
  GI50: < 10 nM
MCF7
  GI50: < 10 nM

## COC(=O)COc1cc2c3c(n(CCCN4CCOCC4)c(=O)c2cc1OC)-c1cc2c(cc1C3=O)OCO2
[5]
  IC50: > 111 µM
[6]
  inhibition: Active
DU-145
  GI50: 900 nM
SN12C
  GI50: 800 nM
[2]
  GI50: 1000 nM
[3]
  GI50: 5800 nM
[4]
  GI50: 100 nM
HCT-116
  GI50: 1100 nM
HOP-62
  GI50: 100 nM
MCF7
  GI50: 400 nM

## COc1cc2c(=O)n(CCCN3CCOCC3)c3c(c2cc1OCCCN1CCCCC1)C(=O)c1cc2c(cc1-3)OCO2
[5]
  inhibition: Dose-dependent effect
[1]
  inhibition: Active
DU-145
  GI50: 200 nM
SN12C
  GI50: 400 nM
[2]
  GI50: 9600 nM
[3]
  GI50: 5400 nM
[4]
  GI50: 30 nM
HCT-116
  GI50: 1100 nM
HOP-62
  GI50: 300 nM
MCF7
  GI50: 40 nM

## COc1cc2c(=O)n(CCCN3CCOCC3)c3c(c2cc1O)C(=O)c1cc2c(cc1-3)OCO2
[6]
  inhibition: Active
DU-145
  GI50: 300 nM
SN12C
  GI50: 200 nM
[2]
  GI50: 300 nM
[3]
  GI50: 900 nM
[4]
  GI50: 300 nM
HCT-116
  GI50: 390 nM
HOP-62
  GI50: 300 nM
MCF7
  GI50: 100 nM

## COc1cc2c(=O)n(CCCN3CCOCC3)c3c(c2cc1OCCCN1CCOCC1)C(=O)c1cc2c(cc1-3)OCO2
[5]
  IC50: > 111 µM
[6]
  inhibition: Active
DU-145
  GI50: 20 nM
SN12C
  GI50: 100 nM
[2]
  GI50: 200 nM
[3]
  GI50: 700 nM
[4]
  GI50: 100 nM
HCT-116
  GI50: 100 nM
HOP-62
  GI50: 30 nM
MCF7
  GI50: 20 nM

## COc1cc2c3c(n(C)c(=O)c2cc1OC)-c1cc2c(cc1C3=O)OCO2
DU-145
  GI50: 37000 nM
SN12C
  GI50: 68000 nM
[2]
  GI50: 4200 nM
[3]
  GI50: 73000 nM
HCT-116
  GI50: 35000 nM
HOP-62
  GI50: 1300 nM

## COc1cc2c(=O)n(CCCN3CCOCC3)c3c(c2cc1OCCCN)C(=O)c1cc2c(cc1-3)OCO2
[6]
  inhibition: inactive
DU-145
  GI50: 300 nM
SN12C
  GI50: 300 nM
[2]
  GI50: 300 nM
[3]
  GI50: 400 nM
[4]
  GI50: 200 nM
HOP-62
  GI50: 300 nM

## CCNCCCOc1cc2c3c(n(CCCN4CCOCC4)c(=O)c2cc1OC)-c1cc2c(cc1C3=O)OCO2
[5]
  inhibition: Dose-dependent effect
[1]
  inhibition: Active

## COc1cc2c(=O)n(CCCN3CCOCC3)c3c(c2cc1OCC(=O)NN)C(O)c1cc2c(cc1-3)OCO2 (configuration not stated)
[5]
  IC50: > 111 µM
[6]
  inhibition: inactive

## COc1cc2c(=O)n(CCCN3CCOCC3)c3c(c2cc1OCCCN1CCN(C)CC1)C(=O)c1cc2c(cc1-3)OCO2
[5]
  IC50: > 111 µM
  inhibition: Dose-dependent effect
[1]
  inhibition: Active

## COc1cc2c3c(n(CCCNCCO)c(=O)c2cc1OC)-c1cc2c(cc1C3=O)OCO2 [LMP-744]
[4]
  GI50: 40 nM

## COc1cc2c(=O)n(CCCN3CCOCC3)c3c(c2cc1OCCCN(C)C)C(=O)c1cc2c(cc1-3)OCO2
[5]
  inhibition: Dose-dependent effect
[1]
  inhibition: Active
